Data on one compound can be found in ChEMBL document CHEMBL5705905, “Pharmacological targeting of kinases MST1 and MST2 augments tissue repair and regeneration” (Sci Transl Med, 2016).

Series [1] concerns the target Cyclin-dependent kinase 2 homolog (Plasmodium falciparum (isolate K1 / Thailand)) (UniProt Q07785). Briefly: Inhibition of Plasmodium falciparum PK5 assessed as remaining activity at 1 uM by Kinome scan method relative to control.
The target in series [2] is Activin receptor type-2A (Homo sapiens) (UniProt P27037). Kind of series: Inhibition of ACVR2A (unknown origin) assessed as remaining activity at 1 uM by Kinome scan method relative to control. The method, boiled down: (§1)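 Active-site-dependent competition-binding (KINOMEscan) panel of 468 kinases, test compound at 1 μM (from a 10 mM DMSO stock). Read-out is ctrl% = (test signal − positive control signal)/(negative control signal − positive control signal) × 100. DMSO is the negative control (100%) and a control compound is the positive control (0%). Lower ctrl% means tighter binding.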

In series [3] the target is Serine/threonine-protein kinase MRCK gamma (Homo sapiens) (UniProt Q6DT37). Briefly: Inhibition of DMPK2 (unknown origin) assessed as remaining activity at 1 uM by Kinome scan method relative to control.
The subject of the next series is RAW264.7. Kind of series: Inhibition of MST1/2 (unknown origin) in mouse RAW264.7 cells assessed as H2O2 stimulated MOB1 phosphorylation level at 1 to 3 uM by immunoblot analysis. The series is classed as cell-based. As to conditions: dose 1-3 µM. (In general: A western blot detects proteins with antibodies after separation by electrophoresis.)
Series [4] deals with Receptor tyrosine-protein kinase erbB-3 (Homo sapiens) (UniProt P21860). Kind of series: Inhibition of ERBB3 (unknown origin) assessed as remaining activity at 1 uM by Kinome scan method relative to control.
Series [5] deals with Mast/stem cell growth factor receptor Kit (Homo sapiens), P10721 [V559D,V654A]. Briefly: Inhibition of KIT V559D/V654A mutant (unknown origin) assessed as remaining activity at 1 uM by Kinome scan method relative to control.
Series [6] has as its target Serine/threonine-protein kinase 36 (Homo sapiens) (UniProt Q9NRP7). Kind of series: Inhibition of STK36 (unknown origin) assessed as remaining activity at 1 uM by Kinome scan method relative to control.
For series [7], the system named is Receptor-type tyrosine-protein kinase FLT3 (Homo sapiens), P36888 [UNDEFINED MUTATION]. Briefly: Inhibition of FLT3 ITD mutant (unknown origin) assessed as remaining activity at 1 uM by Kinome scan method relative to control.
The target of series [8] is Beta-adrenergic receptor kinase 1 (Homo sapiens) (UniProt P25098). Kind of series: Inhibition of GRK2 (unknown origin) assessed as remaining activity at 1 uM by Kinome scan method relative to control.
For series [9], the target named is Mitogen-activated protein kinase kinase kinase kinase 1 (Homo sapiens) (UniProt Q92918). Kind of series: Inhibition of HPK1 (unknown origin) assessed as remaining activity at 1 uM by Kinome scan method relative to control.
Series [10] is described as follows: Cmax in male Sprague-Dawley rat at 5 mg/kg, iv measured for 24 hrs by LC-MS/MS analysis. The series is classed as ADME, organism-based. Particulars: in vivo. The method, boiled down:
(§2)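 Sprague-Dawley rats, single intravenous or oral dose. Parameters (half-life, AUC, bioavailability) reported in a supplementary table.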

Series [11] in a line: Clearance in male Sprague-Dawley rat at 5 mg/kg, iv measured for 24 hrs by LC-MS/MS analysis. It is filed as ADME, organism-based. Particulars: in vivo. The method, boiled down:
as §2

Series [12] addresses Mitogen-activated protein kinase kinase kinase kinase 3 (Homo sapiens) (UniProt Q8IVH8). Kind of series: Inhibition of MAP4K3 (unknown origin) assessed as remaining activity at 1 uM by Kinome scan method relative to control.
Series [13] concerns the target Focal adhesion kinase 1 (Homo sapiens) (UniProt Q05397). Kind of series: Inhibition of FAK (unknown origin) assessed as remaining activity at 1 uM by Kinome scan method relative to control.
Series [14] can be described thus: Acute toxicity in mouse assessed as increase in BrdU-positive cells at 1 mg/kg,ip administrated once a daily for 3 weeks by H and E staining based immunohistochemical analysis relative to control. It is filed as organism-based, Liver. As to conditions: in vivo, 504 h. The method, boiled down:
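Postnatal mice dosed from 10 days of age with vehicle or 1 mg/kg once per day for 21 days (3 weeks). Vehicle is 0.1% citric acid aqueous solution containing 20% Kolliphor HS 15. Liver sections stained with H&E and by IHC for CK19 and BrdU, with positive cells quantified (n = 3). Liver/body weight ratio recorded (n = 4). Values are means ± SD versus vehicle, Student's t test.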

The target of series [15] is Ephrin type-A receptor 1 (Homo sapiens) (UniProt P21709). Briefly: Inhibition of EPHA1 (unknown origin) assessed as remaining activity at 1 uM by Kinome scan method relative to control.
Series [16] addresses T1, Serine/threonine-protein kinase 3 (Homo sapiens, UniProt Q13188).
T1 sequence (Q13188 whole entry): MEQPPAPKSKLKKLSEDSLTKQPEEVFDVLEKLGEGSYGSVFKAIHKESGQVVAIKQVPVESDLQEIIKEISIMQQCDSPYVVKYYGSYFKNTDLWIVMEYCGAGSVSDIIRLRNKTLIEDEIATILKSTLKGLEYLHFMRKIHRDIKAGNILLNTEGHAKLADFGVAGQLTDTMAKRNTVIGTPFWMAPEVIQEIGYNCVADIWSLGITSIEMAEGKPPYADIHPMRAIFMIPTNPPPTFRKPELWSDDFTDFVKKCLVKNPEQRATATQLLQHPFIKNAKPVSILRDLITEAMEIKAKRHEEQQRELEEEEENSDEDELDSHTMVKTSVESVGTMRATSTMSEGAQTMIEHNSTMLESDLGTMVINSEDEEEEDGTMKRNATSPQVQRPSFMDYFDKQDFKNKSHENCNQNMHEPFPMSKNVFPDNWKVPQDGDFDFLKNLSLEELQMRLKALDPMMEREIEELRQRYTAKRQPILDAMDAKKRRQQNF
Briefly: Inhibition of Flag-tagged full-length MST2 (unknown origin) transfected in HEK293T cells assessed as MOB1a phosphorylation level incubated for 3 hrs by immunoblot analysis.

Series [17] concerns Epidermal growth factor receptor (Homo sapiens), P00533 [UNDEFINED MUTATION]. Briefly: Inhibition of EGFR L747-S752del/P753S mutant (unknown origin) assessed as remaining activity at 1 uM by Kinome scan method relative to control.
Series [18] deals with Tyrosine-protein kinase Fer (Homo sapiens) (UniProt P16591). Briefly: Inhibition of FER (unknown origin) assessed as remaining activity at 1 uM by Kinome scan method relative to control.
Series [19] has as its system Tyrosine-protein kinase ABL1 (Homo sapiens), P00519 [F317I]. Briefly: Inhibition of ABL1 F317I mutant (unknown origin) assessed as remaining activity at 1 uM by Kinome scan method relative to control. The method, boiled down: as §1
Series [20] concerns the target Cyclin-dependent kinase 16 (Homo sapiens) (UniProt Q00536). Kind of series: Inhibition of PCTK1 (unknown origin) assessed as remaining activity at 1 uM by Kinome scan method relative to control.
Series [21] deals with Serine/threonine-protein kinase PAK 1 (Homo sapiens) (UniProt Q13153). Briefly: Inhibition of PAK1 (unknown origin) assessed as remaining activity at 1 uM by Kinome scan method relative to control.

Calls of active or inactive are those of the source. The calls are words filed in the database; no cut-off is given here.

Chain of Mast/stem cell growth factor receptor Kit (Homo sapiens), P10721 [V559D,V654A] (P10721 whole entry V559D/V654A): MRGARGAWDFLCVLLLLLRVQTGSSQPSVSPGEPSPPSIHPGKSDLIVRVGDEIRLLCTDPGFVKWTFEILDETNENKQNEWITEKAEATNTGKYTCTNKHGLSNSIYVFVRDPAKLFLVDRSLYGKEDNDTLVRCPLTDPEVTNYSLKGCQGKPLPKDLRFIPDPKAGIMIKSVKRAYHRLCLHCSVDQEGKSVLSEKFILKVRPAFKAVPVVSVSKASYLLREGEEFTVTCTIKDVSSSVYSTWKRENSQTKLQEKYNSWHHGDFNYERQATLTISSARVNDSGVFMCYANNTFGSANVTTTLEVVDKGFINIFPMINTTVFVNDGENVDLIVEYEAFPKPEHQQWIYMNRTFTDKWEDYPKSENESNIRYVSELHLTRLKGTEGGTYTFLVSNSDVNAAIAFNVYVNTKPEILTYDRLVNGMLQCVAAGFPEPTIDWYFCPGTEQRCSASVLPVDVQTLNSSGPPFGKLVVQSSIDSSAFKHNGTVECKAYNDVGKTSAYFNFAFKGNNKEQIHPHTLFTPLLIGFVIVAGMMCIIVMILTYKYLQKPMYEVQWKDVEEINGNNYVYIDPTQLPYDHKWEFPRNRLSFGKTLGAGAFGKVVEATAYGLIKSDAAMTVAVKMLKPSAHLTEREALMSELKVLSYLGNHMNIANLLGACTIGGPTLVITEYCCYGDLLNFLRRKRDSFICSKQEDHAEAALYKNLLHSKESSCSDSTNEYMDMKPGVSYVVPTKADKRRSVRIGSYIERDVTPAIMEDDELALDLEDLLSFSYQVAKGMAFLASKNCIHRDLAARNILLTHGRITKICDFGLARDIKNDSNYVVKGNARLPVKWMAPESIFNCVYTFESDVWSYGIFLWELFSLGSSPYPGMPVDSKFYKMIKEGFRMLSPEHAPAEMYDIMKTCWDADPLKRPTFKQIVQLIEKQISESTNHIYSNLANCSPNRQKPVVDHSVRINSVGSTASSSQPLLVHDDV
Chain of Tyrosine-protein kinase ABL1 (Homo sapiens), P00519 [F317I] (P00519 whole entry F317I): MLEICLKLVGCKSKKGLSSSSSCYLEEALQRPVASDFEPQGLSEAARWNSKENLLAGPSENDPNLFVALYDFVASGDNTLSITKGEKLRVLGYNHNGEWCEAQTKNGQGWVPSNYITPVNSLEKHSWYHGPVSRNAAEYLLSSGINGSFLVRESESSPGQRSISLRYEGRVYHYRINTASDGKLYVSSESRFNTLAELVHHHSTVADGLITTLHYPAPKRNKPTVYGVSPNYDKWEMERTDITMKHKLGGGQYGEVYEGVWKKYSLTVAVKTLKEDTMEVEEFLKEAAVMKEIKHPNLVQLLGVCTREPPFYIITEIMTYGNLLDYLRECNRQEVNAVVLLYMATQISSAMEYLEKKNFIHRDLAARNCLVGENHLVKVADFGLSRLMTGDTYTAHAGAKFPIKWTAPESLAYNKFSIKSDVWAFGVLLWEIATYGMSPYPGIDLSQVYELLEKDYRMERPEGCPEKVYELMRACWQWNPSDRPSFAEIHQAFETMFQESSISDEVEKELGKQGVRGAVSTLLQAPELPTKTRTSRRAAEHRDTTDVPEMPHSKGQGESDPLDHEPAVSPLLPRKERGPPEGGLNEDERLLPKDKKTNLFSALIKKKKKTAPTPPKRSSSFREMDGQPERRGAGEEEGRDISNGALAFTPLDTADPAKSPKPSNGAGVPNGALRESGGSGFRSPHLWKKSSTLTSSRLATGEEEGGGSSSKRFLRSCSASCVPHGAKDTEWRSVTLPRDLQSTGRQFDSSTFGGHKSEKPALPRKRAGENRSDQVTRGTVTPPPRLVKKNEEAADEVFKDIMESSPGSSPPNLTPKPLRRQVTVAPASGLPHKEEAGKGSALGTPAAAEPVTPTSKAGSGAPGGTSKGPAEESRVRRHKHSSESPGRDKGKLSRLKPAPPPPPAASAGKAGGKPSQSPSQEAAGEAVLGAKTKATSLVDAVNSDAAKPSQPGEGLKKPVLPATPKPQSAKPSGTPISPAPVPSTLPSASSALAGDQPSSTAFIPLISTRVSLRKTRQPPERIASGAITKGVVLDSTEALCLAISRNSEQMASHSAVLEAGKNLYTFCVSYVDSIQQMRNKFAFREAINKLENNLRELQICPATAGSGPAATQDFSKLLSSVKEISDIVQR
Chain of Tyrosine-protein kinase Fer (Homo sapiens) (P16591 whole entry, looked up): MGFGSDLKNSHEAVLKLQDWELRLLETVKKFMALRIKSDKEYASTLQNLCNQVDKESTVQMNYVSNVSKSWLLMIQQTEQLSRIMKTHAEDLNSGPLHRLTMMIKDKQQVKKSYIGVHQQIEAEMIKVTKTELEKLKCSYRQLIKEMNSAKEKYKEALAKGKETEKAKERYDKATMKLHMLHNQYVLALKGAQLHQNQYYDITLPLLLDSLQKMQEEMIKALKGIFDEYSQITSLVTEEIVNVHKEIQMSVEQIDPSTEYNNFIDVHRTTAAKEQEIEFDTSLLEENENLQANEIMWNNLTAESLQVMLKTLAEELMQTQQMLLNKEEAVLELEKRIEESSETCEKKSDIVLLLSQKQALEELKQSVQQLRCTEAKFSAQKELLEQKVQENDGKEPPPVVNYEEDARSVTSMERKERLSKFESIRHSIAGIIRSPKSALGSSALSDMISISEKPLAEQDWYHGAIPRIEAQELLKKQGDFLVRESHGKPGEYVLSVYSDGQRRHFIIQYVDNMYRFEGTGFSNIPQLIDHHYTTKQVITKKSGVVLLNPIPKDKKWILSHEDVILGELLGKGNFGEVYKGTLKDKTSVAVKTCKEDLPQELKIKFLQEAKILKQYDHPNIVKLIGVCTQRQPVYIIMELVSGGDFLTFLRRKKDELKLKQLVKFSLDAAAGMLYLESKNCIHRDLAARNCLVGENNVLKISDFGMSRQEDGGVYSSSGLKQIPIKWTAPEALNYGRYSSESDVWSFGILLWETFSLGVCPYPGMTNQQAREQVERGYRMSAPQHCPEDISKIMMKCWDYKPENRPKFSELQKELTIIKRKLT
Chain of Cyclin-dependent kinase 2 homolog (Plasmodium falciparum (isolate K1 / Thailand)) (Q07785 whole entry): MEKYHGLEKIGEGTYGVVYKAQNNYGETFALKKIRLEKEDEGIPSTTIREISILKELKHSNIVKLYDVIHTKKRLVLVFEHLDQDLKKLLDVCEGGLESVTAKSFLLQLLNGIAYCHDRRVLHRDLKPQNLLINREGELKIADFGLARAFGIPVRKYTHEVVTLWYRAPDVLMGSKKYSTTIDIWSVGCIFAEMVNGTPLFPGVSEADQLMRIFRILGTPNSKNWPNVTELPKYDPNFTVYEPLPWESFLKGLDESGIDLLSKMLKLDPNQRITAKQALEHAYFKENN
Chain of Mitogen-activated protein kinase kinase kinase kinase 1 (Homo sapiens) (Q92918 whole entry, looked up): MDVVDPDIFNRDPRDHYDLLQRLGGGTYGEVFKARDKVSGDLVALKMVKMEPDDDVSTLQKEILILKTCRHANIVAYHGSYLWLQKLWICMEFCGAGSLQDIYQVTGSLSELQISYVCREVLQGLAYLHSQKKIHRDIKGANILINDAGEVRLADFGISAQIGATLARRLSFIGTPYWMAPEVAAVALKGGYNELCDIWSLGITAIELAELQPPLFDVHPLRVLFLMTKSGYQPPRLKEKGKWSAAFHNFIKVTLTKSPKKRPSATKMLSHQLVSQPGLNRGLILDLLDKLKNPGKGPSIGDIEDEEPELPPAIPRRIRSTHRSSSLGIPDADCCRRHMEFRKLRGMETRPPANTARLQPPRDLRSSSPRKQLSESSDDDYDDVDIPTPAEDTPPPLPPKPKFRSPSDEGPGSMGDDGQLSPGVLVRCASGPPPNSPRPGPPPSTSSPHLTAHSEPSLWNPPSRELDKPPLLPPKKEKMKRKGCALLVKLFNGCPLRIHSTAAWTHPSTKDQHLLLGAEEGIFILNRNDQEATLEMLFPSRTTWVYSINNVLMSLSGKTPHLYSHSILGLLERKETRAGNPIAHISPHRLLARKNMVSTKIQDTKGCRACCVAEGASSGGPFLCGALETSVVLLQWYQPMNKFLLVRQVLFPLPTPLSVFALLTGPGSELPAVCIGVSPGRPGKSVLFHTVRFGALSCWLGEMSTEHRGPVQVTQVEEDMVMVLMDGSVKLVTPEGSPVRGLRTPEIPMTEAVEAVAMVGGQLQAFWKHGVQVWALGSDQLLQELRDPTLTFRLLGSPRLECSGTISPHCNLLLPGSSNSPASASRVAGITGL
Chain of Cyclin-dependent kinase 16 (Homo sapiens) (Q00536 whole entry): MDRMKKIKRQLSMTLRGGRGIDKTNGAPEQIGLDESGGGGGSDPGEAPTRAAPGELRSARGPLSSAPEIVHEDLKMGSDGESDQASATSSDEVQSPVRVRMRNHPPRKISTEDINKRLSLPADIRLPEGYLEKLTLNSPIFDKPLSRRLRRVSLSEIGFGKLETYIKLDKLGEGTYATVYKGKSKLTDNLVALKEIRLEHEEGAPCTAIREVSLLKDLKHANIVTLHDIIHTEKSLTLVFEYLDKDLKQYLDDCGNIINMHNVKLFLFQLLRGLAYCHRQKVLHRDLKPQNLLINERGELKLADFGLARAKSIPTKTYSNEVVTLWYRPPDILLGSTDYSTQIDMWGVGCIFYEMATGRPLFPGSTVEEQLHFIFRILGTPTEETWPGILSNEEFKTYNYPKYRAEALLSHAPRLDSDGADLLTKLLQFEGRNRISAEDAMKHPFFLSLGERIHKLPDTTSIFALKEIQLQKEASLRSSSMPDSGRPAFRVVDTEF
Chain of Activin receptor type-2A (Homo sapiens) (P27037 whole entry): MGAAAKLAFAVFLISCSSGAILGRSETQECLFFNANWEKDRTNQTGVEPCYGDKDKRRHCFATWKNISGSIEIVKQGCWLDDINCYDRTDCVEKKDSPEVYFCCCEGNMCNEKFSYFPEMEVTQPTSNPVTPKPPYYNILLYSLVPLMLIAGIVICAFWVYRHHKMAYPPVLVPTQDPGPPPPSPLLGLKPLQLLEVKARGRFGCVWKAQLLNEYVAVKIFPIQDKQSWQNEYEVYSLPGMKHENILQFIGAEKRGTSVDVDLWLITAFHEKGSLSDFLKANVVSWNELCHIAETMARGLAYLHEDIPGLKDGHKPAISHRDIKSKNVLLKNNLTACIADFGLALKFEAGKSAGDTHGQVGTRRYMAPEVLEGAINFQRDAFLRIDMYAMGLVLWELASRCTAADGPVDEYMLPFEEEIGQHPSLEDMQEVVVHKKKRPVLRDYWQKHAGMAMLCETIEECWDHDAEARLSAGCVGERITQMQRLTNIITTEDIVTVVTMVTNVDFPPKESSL

By Cmax is commonly meant the highest concentration seen after dosing. By clearance is commonly meant a measure of how efficiently the substance is removed, as volume per time. A lower clearance goes with inefficient removal. Usually IC50 stands for the concentration at which inhibition is half-maximal. Regarding `CN1C(=O)c2sccc2N(C)c2nc(Nc3ccc(S(N)(=O)=O)cc3)ncc21`, the Activity stood at 93% in series [1]; 100% in series [2]; 100% in [3]; 98% in [4]; 92% in series [5]; 100% in [6]. In addition, the Activity in [7] stood at 91%; in series [8] it was 100%; in series [9], 79%; in [12], 100%; in series [13], 96%; in series [14] it was 15%. Besides, the Activity in series [15] amounted to 92%; in [17] it was 73%; in [18], 100%; in [19] it was 40%; in series [20], 93%; in series [21], 100%. Further, the inhibition entry in the series with RAW264.7 is “Active”. This compound also came in with a Cmax in [10] of 1140 ng/mL. In addition, in series [11], the clearance is 65.8 mL/min/kg. The IC50 in series [16] turned out to be 0.0381 µM.
